In ChEMBL document CHEMBL5653631, “A Potent and Selective ULK1 Inhibitor Suppresses Autophagy and Sensitizes Cancer Cells to Nutrient Stress” (iScience, 2018) one finds fold change (FC) and inhibition data, which are given here for three compounds.

The target of test [1] is Protein kinase C eta type (Homo sapiens) (UniProt P24723). As to the kind of experiment: Inhibition of human recombinant PKCH at 40 nM related to control ULK1.
Test [2] concerns the target T1, Aurora kinase A (Homo sapiens) (UniProt O14965).
T1 sequence (whole entry): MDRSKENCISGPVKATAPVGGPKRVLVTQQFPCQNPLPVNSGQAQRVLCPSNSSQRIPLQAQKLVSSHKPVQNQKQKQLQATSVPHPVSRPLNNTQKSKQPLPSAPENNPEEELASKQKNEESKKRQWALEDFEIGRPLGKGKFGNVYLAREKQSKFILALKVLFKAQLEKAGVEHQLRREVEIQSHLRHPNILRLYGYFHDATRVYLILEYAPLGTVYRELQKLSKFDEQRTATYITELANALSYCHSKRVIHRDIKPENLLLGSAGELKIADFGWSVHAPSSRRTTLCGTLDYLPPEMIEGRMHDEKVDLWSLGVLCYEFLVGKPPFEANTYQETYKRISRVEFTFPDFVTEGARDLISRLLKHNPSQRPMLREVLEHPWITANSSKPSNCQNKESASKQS
As to the kind of experiment: Inhibition of human recombinant AurA at 500 nM in presence of ATP by radiometric assay relative to control. The method, boiled down:
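Panel of 327 recombinant human kinases, each assayed in vitro by radiometric activity assay in duplicate at a single inhibitor concentration per compound, chosen with reference to its ULK1 inhibition. Activity remaining was expressed as percent of vehicle control, and percent inhibition was calculated as 100 minus percent activity remaining.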

For test [3], the target named is Ribosomal protein S6 kinase alpha-3 (Homo sapiens) (UniProt P51812). As to the kind of experiment: Inhibition of human recombinant RSK2 at 500 nM in presence of ATP by radiometric assay relative to control.
Chain of Ribosomal protein S6 kinase alpha-3 (Homo sapiens) (P51812 whole entry): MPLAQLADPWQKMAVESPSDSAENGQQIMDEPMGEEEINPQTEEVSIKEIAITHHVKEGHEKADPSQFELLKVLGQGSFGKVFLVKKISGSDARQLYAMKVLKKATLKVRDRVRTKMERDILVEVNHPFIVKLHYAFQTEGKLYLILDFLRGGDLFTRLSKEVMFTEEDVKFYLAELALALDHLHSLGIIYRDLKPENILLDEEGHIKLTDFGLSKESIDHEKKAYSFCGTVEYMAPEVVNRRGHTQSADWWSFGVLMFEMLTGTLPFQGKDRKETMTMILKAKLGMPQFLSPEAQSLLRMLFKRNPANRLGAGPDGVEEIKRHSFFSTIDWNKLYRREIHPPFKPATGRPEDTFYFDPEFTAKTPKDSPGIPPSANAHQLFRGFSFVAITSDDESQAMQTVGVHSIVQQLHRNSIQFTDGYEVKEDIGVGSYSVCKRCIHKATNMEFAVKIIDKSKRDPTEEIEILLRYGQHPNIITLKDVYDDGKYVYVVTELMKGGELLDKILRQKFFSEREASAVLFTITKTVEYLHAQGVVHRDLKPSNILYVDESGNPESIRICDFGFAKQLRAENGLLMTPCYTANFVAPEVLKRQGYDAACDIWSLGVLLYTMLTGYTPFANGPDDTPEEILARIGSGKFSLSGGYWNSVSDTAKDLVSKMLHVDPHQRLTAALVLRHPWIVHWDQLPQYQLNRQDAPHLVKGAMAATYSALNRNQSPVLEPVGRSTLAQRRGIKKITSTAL
Test [4] addresses Cyclin-dependent kinase 4 (Homo sapiens) (UniProt P11802). Description: Inhibition of human recombinant CDK4 at 500 nM related to control ULK1.
The target in test [5] is Dual specificity tyrosine-phosphorylation-regulated kinase 1A (Homo sapiens) (UniProt Q13627). Description: Inhibition of human recombinant DYRK1A at 500 nM related to control ULK1.
For test [6], the target named is T2, SNF-related serine/threonine-protein kinase (Homo sapiens) (UniProt Q9NRH2).
T2 sequence (whole entry): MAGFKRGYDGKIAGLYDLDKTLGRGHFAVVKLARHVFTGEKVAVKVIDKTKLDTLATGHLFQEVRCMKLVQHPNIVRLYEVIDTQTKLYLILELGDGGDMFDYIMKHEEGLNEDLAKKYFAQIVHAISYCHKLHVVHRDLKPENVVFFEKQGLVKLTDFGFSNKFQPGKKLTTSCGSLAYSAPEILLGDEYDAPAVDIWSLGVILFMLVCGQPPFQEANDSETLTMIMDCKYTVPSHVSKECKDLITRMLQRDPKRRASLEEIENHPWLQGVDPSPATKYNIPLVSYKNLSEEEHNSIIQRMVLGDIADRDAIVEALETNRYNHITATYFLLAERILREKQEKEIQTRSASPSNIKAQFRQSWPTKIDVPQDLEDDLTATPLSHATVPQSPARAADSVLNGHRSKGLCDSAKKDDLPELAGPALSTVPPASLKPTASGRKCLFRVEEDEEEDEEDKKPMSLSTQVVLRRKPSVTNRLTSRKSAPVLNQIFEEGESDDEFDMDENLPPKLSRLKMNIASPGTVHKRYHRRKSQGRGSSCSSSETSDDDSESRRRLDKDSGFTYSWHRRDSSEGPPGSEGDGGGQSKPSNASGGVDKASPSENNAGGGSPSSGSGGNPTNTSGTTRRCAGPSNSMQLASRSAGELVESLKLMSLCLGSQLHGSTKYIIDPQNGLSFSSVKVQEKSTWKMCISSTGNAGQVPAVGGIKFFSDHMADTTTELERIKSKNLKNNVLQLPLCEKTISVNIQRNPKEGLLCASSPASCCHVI
Description: Inhibition of human recombinant SNRK at 15 nM in presence of ATP by radiometric assay relative to control.

Test [7] addresses T3, Mitogen-activated protein kinase kinase kinase 5 (Homo sapiens) (UniProt Q99683).
T3 sequence (whole entry): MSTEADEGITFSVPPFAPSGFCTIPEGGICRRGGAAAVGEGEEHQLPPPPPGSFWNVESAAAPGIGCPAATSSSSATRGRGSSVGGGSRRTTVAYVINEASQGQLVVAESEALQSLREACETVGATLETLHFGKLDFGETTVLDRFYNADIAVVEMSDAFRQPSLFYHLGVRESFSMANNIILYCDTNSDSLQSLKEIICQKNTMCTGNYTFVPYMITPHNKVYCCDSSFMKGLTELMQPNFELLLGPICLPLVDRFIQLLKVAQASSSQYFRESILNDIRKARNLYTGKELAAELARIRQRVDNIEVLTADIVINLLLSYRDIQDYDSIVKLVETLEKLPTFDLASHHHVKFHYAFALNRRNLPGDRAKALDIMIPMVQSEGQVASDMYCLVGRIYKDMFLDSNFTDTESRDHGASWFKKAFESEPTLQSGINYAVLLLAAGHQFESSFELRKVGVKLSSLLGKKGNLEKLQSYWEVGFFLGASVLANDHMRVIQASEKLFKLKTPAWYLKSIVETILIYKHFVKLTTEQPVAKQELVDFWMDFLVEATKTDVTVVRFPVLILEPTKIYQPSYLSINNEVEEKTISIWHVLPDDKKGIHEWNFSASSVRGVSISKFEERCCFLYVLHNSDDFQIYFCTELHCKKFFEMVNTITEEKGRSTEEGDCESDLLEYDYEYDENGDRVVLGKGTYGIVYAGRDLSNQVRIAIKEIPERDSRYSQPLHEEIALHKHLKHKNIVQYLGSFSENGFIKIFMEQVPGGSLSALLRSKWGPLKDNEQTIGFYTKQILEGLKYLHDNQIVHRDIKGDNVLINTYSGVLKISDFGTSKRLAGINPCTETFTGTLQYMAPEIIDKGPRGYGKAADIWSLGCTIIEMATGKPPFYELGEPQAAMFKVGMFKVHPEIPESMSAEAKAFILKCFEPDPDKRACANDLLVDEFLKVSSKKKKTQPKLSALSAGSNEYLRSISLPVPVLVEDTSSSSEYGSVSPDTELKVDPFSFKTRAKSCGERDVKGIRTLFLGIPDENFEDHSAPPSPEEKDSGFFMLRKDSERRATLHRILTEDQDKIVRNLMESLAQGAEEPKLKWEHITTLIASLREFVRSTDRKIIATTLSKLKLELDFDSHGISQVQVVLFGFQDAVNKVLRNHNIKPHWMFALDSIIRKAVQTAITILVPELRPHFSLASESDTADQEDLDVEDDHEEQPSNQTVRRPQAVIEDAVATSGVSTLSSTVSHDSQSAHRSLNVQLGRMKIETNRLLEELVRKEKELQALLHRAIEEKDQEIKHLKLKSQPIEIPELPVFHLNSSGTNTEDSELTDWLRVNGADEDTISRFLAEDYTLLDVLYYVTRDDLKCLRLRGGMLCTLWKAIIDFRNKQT
Description: Inhibition of human recombinant MAP3K5 at 15 nM related to control ULK1.

Chain of Cyclin-dependent kinase 4 (Homo sapiens) (P11802 whole entry): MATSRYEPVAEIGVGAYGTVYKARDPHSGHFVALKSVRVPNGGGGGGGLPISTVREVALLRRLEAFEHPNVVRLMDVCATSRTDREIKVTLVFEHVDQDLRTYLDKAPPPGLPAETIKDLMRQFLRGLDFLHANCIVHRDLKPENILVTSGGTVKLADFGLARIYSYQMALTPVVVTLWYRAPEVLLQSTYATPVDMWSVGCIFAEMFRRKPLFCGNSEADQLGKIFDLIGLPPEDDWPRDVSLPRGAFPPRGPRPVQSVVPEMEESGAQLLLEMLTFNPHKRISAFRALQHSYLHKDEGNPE
Chain of Protein kinase C eta type (Homo sapiens) (P24723 whole entry): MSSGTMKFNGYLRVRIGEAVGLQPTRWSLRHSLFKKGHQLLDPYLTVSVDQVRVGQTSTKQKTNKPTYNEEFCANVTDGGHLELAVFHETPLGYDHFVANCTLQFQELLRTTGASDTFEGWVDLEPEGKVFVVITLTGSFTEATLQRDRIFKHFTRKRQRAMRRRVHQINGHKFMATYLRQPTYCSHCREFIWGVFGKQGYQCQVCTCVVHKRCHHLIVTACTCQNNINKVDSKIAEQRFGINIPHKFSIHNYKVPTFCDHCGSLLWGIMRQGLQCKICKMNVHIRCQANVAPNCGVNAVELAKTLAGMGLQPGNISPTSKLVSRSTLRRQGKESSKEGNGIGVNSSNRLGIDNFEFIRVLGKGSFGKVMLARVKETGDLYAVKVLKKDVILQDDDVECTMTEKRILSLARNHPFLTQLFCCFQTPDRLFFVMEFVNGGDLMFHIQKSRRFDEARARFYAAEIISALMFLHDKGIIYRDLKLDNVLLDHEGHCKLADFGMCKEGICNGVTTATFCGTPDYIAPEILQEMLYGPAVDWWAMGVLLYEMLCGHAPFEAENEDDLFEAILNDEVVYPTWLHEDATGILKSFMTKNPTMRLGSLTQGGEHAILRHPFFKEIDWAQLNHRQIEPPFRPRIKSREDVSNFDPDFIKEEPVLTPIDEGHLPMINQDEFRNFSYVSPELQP

On to `O=C(N[C@@H](C1CC1)C(F)(F)F)c1cc(-c2cnn3cc(-c4ccc(F)cc4)cnc23)cs1`, for which, in test [1], the fold change (FC) is 0.
For the compound `CNC(=O)c1ccccc1Oc1nc(Nc2cc(OC)c(OC)c(OC)c2)ncc1Br`, the figures for the inhibition in test [2] and in test [3] were 80% and 37%, respectively. The values for the fold change (FC) in test [4] and in test [5] were 0 and 0.01, respectively.
Consider `CC(C)[C@H](NC(=O)c1cc(-c2cnn3cc(-c4ccc(OCCN5CCCCC5)cc4)cnc23)cs1)C(F)(F)F`, for which the inhibition in test [6] stood at 8%. The fold change (FC) in test [7] stood at 0.
